Results published in ChEMBL document CHEMBL1933010, “3-heterocyclyl quinolone inhibitors of the HCV NS5B polymerase” (Bioorg Med Chem Lett, 2012).

Tests used:
[1] = Inhibition of Hepatitis C virus genotype 1b BK isolate NS5b polymerase activity using [3H]UTP preincubated for 120 mins measured after 1 hr by scintillation proximity assay
Summary of the method: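 Scintillation proximity assay at 22 °C. Started with [3H]UTP, UTP, 250 nM 5'-biotinylated oligo(rU12) and poly(rA). Stopped at 120 min with tRNA/streptavidin SPA beads/EDTA; 30 min, then CsCl, 1 h, top-count.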

Hepatitis C virus = assay: Antiviral activity against Hepatitis C virus genotype 1b infected in human HuH7 cells assessed as inhibition of viral replication after 48 hrs by quantitative RT-PCR; assay type: functional, organism-based, Hepacivirus hominis; settings: Huh-7, 48 h
Summary of the method: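 Huh7/Clone A replicon cells seeded at 40,000/well without G418 and kept overnight at 37 °C, 5% CO2. DMSO-serially diluted compound added (final DMSO 0.5%), 7 concentrations in triplicate, 48 h at 37 °C. Total RNA extracted; HCV replicon RNA quantified by TaqMan RT-qPCR relative to untreated cells (100%). EC50 from a 4-parameter curve fit.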

[2] = Cytotoxicity against human HuH7 cells assessed as cellular GAPDH level after 48 hrs by quantitative RT-PCR; assay type: cell-based, Huh-7; settings: read-out: GI50

IC50 [1] [µM]	EC50 (Hepatitis C virus) [µM]	Compound	CC50 at 48 h [2] [µM]
0.041	10.3	COc1cc2c(=O)c(-c3noc(Cc4ccccc4)n3)cn(Cc3ccc(Cl)cc3)c2cc1OC	
1.6		COc1cc2c(=O)c(-c3nnc(Cc4ccc(Cl)cc4)o3)cn(Cc3ccc(Cl)cc3)c2cc1OC	
4.3	8.91	COc1cc2c(=O)c(C3=N[C@@H](C)[C@@H](c4ccccc4)O3)cn(Cc3ccc(Cl)cc3)c2cc1OC	
0.115	4.4	CN1CCN(c2cc3c(cc2F)c(=O)c(-c2nnc(Cc4ccccc4)o2)cn3Cc2ccc(Cl)cc2)CC1	9.8
> 10		COc1cc2c(=O)c(-c3noc(CCc4ccccc4)n3)cn(Cc3ccc(Cl)cc3)c2cc1OC	
0.024	0.36	CN1CCN(c2cc3c(cc2F)c(=O)c(-c2noc(Cc4ccccc4)n2)cn3Cc2ccc(C(F)(F)F)cc2)CC1	15
0.075	3.68	CN1CCN(c2cc3c(cc2F)c(=O)c(-c2noc(Cc4ccc(F)cc4F)n2)cn3Cc2ccc(Cl)cc2)CC1	4.7
1.8		COc1ccc2c(c1)c(=O)c(-c1ncc(Cc3ccccc3)o1)cn2Cc1ccc(Cl)cc1	
0.023	0.84	CN1CCN(c2cc3c(cc2F)c(=O)c(-c2noc(Cc4ccccc4)n2)cn3Cc2ccc(Cl)cc2)CC1	7.3
0.015	0.23	CN1CCN(c2cc3c(cc2F)c(=O)c(-c2noc(Cc4ccc(F)cc4)n2)cn3Cc2ccc(C(F)(F)F)cc2F)CC1	6
0.019	1.43	CN1CCN(c2cc3c(cc2F)c(=O)c(-c2noc(Cc4ccc(F)cc4)n2)cn3Cc2ccc(Cl)cc2)CC1	6.4
0.038	0.61	CN1CCN(c2cc3c(cc2F)c(=O)c(-c2nnc(Cc4ccccc4)o2)cn3Cc2ccc(C(F)(F)F)cc2F)CC1	4.6
0.045	0.73	CN1CCN(c2cc3c(cc2F)c(=O)c(-c2nnc(Cc4ccc(F)cc4)o2)cn3Cc2ccc(C(F)(F)F)cc2F)CC1	5.7
0.014	0.25	CN1CCN(c2cc3c(cc2F)c(=O)c(-c2noc(Cc4ccccc4)n2)cn3Cc2ccc(C(F)(F)F)cc2F)CC1	7
> 10		COc1cc2c(=O)c(-c3noc(-c4ccccc4)n3)cn(Cc3ccc(Cl)cc3)c2cc1OC	
0.73		COc1cc2c(=O)c(-c3nc(Cc4ccccc4)no3)cn(Cc3ccc(Cl)cc3)c2cc1OC	
> 10		COc1cc2c(=O)c(-c3nc(-c4ccc(Cl)cc4)no3)cn(Cc3ccc(Cl)cc3)c2cc1OC	
> 10		COc1cc2c(=O)c(-c3nnn(Cc4ccccc4)n3)cn(Cc3ccc(Cl)cc3)c2cc1OC	
